Results as given in ChEMBL document CHEMBL2046289, “Novel 2-(2-(benzylthio)-1H-benzo[d]imidazol-1-yl)acetic acids: discovery and hit-to-lead evolution of a selective CRTh2 receptor antagonist chemotype” (Bioorg Med Chem Lett, 2012).
In brackets after ≈: the same amount, converted by molar mass.

Legend:
[1] = Solubility of the compound in phosphate buffer at pH 7; format: physicochemical
[2] = AUC in Wistar rat at 10 mg/kg, po; format: ADME, organism-based; parameters: dose 10 mg/kg, route oral; conditions: plasma
Outline: (§1)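 Male Wistar rats, 3 animals per experiment; intravenous dose 1 mg/kg and oral dose 10 mg/kg, each given as a solution.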

[3] = Volume of distribution at steady state in Wistar rat at 1 mg/kg, iv and 10 mg/kg, po; format: ADME, organism-based; conditions: in vivo, read-out: Vdss; outline: as §1
[4] = Stability of the compound in simulated gastric fluid assessed as compound remaining after 1 hr; format: physicochemical; conditions: read-out: Stability
Outline: (§2)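 Compound incubated in simulated gastric fluid for 1 h or simulated intestinal fluid for 4 h; unchanged parent recovered quantified by LC-MS, expressed as % parent remaining.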

[5] = molecular target: T1, Prostaglandin D2 receptor (Homo sapiens, UniProt Q13258); experiment: Displacement of [3H]-PGD2 from human DP1 receptor expressed in CHO cells; format: cell-based
T1 sequence (Q13258 whole entry): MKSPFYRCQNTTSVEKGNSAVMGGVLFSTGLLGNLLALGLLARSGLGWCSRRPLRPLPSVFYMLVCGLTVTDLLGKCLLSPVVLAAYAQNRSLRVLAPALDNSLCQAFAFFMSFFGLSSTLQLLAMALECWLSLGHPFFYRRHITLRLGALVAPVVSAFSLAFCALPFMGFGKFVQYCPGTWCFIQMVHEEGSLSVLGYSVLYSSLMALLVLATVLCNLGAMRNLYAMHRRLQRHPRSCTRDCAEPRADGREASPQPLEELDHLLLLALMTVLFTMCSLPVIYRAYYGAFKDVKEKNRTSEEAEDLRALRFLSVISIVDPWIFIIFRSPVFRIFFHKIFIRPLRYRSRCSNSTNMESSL

Cytochrome P450 2D6 = Cytochrome P450 2D6 (Homo sapiens, UniProt P10635); experiment: Inhibition of CYP2D6; format: ADME
Sequence of Cytochrome P450 2D6 (P10635 whole entry): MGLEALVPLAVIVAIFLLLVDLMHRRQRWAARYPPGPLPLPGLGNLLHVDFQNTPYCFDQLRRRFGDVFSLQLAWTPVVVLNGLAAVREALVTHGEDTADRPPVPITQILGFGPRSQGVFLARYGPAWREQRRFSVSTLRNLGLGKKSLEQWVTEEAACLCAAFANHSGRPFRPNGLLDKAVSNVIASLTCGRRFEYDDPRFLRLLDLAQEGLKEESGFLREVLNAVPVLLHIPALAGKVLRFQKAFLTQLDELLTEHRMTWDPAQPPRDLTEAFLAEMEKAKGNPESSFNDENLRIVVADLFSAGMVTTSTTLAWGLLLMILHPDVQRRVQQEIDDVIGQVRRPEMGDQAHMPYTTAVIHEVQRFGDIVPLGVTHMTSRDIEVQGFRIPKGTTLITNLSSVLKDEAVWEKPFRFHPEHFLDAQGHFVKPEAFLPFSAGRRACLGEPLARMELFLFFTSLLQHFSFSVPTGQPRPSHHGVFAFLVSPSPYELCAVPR

[6] = molecular target: T2, Prostaglandin D2 receptor 2 (Homo sapiens, UniProt Q9Y5Y4); experiment: Antagonist activity at human CRTh2 receptor expressed in HEK293 cells assessed as inhibition of PGD2-induced calcium flux by FLIPR assay; format: functional, cell-based
T2 sequence (Q9Y5Y4 whole entry): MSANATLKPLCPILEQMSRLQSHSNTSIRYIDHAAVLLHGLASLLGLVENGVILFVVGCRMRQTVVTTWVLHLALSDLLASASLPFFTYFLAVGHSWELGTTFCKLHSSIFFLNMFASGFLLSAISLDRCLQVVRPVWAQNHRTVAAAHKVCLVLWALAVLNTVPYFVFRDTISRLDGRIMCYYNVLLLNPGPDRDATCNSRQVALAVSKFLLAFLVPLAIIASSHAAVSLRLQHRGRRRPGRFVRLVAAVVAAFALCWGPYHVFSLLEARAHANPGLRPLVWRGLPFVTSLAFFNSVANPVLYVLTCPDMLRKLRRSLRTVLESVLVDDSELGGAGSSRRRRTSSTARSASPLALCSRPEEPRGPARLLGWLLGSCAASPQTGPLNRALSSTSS

[7] = Half life in Wistar rat at 1 mg/kg, iv and 10 mg/kg, po; format: ADME, organism-based; conditions: in vivo; outline: as §1
[8] = Intrinsic clearance in rat liver microsomes assessed per mg protein; format: ADME, Microsome; conditions: read-out: CLH
[9] = Oral bioavailability in Wistar rat at 10 mg/kg; format: ADME, organism-based; conditions: in vivo; outline: as §1
[10] = Clearance in Wistar rat at 1 mg/kg, iv and 10 mg/kg, po; format: ADME, organism-based; conditions: in vivo; outline: as §1
Cytochrome P450 3A4 [11] = molecular target: T3, Cytochrome P450 3A4 (Homo sapiens, UniProt P08684); experiment: Inhibition of CYP3A4 using midazolam as substrate; format: ADME
T3 sequence (P08684 whole entry): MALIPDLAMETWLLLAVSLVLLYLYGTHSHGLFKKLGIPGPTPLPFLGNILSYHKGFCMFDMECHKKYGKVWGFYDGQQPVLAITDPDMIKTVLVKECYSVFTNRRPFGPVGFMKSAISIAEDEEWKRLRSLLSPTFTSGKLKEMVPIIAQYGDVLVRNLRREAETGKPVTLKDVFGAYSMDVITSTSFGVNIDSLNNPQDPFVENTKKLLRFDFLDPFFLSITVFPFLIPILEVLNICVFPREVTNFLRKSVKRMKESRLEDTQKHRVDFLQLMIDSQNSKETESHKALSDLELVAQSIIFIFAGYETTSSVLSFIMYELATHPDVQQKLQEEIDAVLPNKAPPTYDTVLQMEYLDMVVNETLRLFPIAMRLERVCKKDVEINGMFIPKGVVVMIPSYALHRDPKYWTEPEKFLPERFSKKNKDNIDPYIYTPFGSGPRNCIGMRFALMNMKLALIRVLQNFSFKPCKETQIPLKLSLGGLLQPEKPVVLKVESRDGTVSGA

[12] = Solubility of the compound in 0.1 M HCl; format: physicochemical; conditions: buffer
[13] = Lipophilicity, log D of the compound at pH 7.4; format: physicochemical; conditions: buffer
[14] = molecular target: T2, Prostaglandin D2 receptor 2; experiment: Displacement of [3H]-PGD2 from human CRTh2 receptor expressed in HEK293 cells in presence of 0.5% human serum albumin; format: cell-based
[15] = Metabolic stability of the compound in human plasma assessed as compound remaining after 4 hrs; format: ADME, cell-free; conditions: read-out: Stability
Thromboxane A2 receptor = molecular target: T4, Thromboxane A2 receptor (Homo sapiens, UniProt P21731); experiment: Antagonist activity at human TP receptor by FLIPR assay; format: functional
T4 sequence (P21731 whole entry): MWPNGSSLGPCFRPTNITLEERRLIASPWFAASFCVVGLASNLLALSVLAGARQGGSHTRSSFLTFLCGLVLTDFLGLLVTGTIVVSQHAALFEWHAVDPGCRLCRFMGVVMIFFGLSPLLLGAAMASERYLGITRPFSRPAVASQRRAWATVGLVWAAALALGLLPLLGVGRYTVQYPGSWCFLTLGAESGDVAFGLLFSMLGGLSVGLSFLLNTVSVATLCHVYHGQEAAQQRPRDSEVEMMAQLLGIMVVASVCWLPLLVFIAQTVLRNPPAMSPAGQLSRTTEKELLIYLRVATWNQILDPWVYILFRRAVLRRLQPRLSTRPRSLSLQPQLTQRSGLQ

[16] = Stability of the compound in simulated intestinal fluid assessed as compound remaining after 4 hrs; format: physicochemical; conditions: read-out: Stability; outline: as §2
[17] = Intrinsic clearance in rat hepatocytes assessed per 10^6 cells; format: ADME, cell-based, Hepatocyte; conditions: read-out: CLH
[18] = molecular target: T2, Prostaglandin D2 receptor 2; experiment: Displacement of [3H]-PGD2 from human CRTh2 receptor expressed in HEK293 cells; format: cell-based
Cytochrome P450 3A4 [19] = molecular target: T3, Cytochrome P450 3A4; experiment: Inhibition of CYP3A4 using testosterone as substrate; format: ADME
Cytochrome P450 2C9 = Cytochrome P450 2C9 (Homo sapiens, UniProt P11712); experiment: Inhibition of CYP2C9; format: ADME
Sequence of Cytochrome P450 2C9 (P11712 whole entry): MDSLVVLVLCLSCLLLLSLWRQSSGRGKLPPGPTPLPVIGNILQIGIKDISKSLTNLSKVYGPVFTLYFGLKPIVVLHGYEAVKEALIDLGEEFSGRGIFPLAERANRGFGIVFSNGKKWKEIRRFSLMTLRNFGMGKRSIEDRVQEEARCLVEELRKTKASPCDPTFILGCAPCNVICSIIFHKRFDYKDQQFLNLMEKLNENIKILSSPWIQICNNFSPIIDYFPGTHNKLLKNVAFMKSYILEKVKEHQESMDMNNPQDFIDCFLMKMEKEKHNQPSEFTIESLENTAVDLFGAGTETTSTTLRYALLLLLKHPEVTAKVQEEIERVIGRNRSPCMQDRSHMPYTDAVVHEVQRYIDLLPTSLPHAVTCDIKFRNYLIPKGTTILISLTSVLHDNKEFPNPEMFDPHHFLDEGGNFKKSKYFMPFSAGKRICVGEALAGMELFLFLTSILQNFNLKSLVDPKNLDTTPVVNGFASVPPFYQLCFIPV

[20] = Solubility of the compound in Tris buffer at pH 9; format: physicochemical
[21] = Intrinsic clearance in human liver microsomes assessed per mg protein; format: ADME, Microsome; conditions: read-out: CLH

Compound	solubility [1] [µg/mL]	AUC [2] [ng·h/mL]	Vd [3] [L/kg]	remaining at 1 h [4] [%]	IC50 [5] [µM]	IC50 (Cytochrome P450 2D6) [µM]	IC50 [6] [µM]	half-life [7] [h]	microsomal CLint [8] [µL/min/mg]	bioavailability [9] [%]	clearance [10] [mL/min/kg]	IC50 (Cytochrome P450 3A4 [11]) [µM]	solubility [12] [µg/mL]	logD [13]	IC50 [14] [µM]	remaining at 4 h [15] [%]	IC50 (Thromboxane A2 receptor) [µM]	remaining at 4 h [16] [%]	hepatocyte CLint [17] [µL/min/1e6 cells]	IC50 [18] [µM]	also measured
COc1ccc(C(C)=O)cc1CSc1nc2ccccc2n1CC(=O)O	602 (≈ 1630 µM)	2360	1.1	92	> 10	> 50	0.025	2.5	17	27	20	37	575 (≈ 1550 µM)	-1.1	0.002	100	> 25	100	10	0.008	IC50 (Cytochrome P450 3A4 [19]): > 50 µM; IC50 (Cytochrome P450 2C9): 24 µM; solubility [20]: 583 µg/mL (≈ 1570 µM)
COc1ccc(C(C)=O)cc1CSc1nc2cc(F)ccc2n1CC(=O)O	399 (≈ 1030 µM)	919	1.2	95	> 10	> 50	0.005	0.9	60	19	36	10	484 (≈ 1250 µM)	-0.8	0.014	100	> 25	100	20	0.002	microsomal CLint [21]: 13 µL/min/mg; IC50 (Cytochrome P450 3A4 [19]): 15 µM; IC50 (Cytochrome P450 2C9): > 50 µM; solubility [20]: 583 µg/mL (≈ 1500 µM)
